From PMC5615838 (Toxicology Reports, 2016)

Legend:
CYP2D6 = CYP2D6 (Homo sapiens, UniProt P10635); assay: CYP inhibition, LC–MS/MS assay in human liver microsomes; assay type: in vitro ADME; settings: pooled human liver microsomes, probe bufuralol
In short: (§1)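 Follow-up CYP panel in pooled human liver microsomes with CYP-specific probe substrates; CYP-specific metabolites quantified by LC-MS/MS. Test compound at 10 μM. Percent inhibition reported.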

[1] = in vivo metabolism after single oral dose, plasma; set-up: species or system rat; settings: S7958 30 mg/kg bw oral
[2] = JECFA SPET dietary exposure estimate; set-up: species or system human; settings: 28- and 90-day toxicology studies
[3] = test system: S. typhimurium strains TA98, TA100, TA1535, TA1537 and E. coli strain WP2 uvrA; assay: bacterial reverse mutation test; assay type: cell-based, Salmonella typhimurium, Escherichia coli; settings: 50–5000 μg/plate, plate incorporation and pre-incubation, ±S9
[4] = molecular target: human bitter receptor hTAS2R8; settings: antagonist; cited from earlier work
CYP2C19 = CYP2C19 (Homo sapiens, UniProt P33261); assay: CYP inhibition, LC–MS/MS assay in human liver microsomes; assay type: in vitro ADME; settings: pooled human liver microsomes, probe S-mephenytoin
In short: as §1

CYP2C9 [5] = molecular target: T1, CYP2C9 (Homo sapiens, UniProt P11712); assay type: in vitro ADME
In short: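 Pooled human liver microsomes preincubated with test compound for 30 min, with and without an NADPH-generating system, then incubated with diclofenac as the CYP2C9 marker substrate. IC50 derived.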

[6] = proof of exposure in 28-day study, plasma concentrations; assay type: in vivo, rat; settings: for concentration at 29 day: Crl:CD(SD) (Sprague-Dawley), rat, plasma (peripheral blood), oral; for Hepatic Portal Vein Blood Mean Conc. / Hepatic Portal Vein Blood Mean Conc. Ratio: necropsy
In short: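 In the 28-day dietary study (10, 30, 100 mg/kg bw/day), plasma test compound measured in peripheral blood taken at 06:00 h GMT on Day 29. Hepatic portal vein blood was sampled from the same animals at necropsy.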

CYP3A4 = CYP3A4 (Homo sapiens, UniProt P08684); assay: CYP inhibition, LC–MS/MS assay in human liver microsomes; assay type: in vitro ADME; settings: pooled human liver microsomes, probe midazolam
In short: as §1

[7] = test system: GPCRs, ion channels, nuclear receptors, transporters; assay: lead profiling receptor screen; assay type: binding; settings: 10 μM
CYP1A2 = molecular target: T2, CYP1A2 (Homo sapiens, UniProt P05177); assay: CYP inhibition, LC–MS/MS assay in human liver microsomes; assay type: in vitro ADME; settings: pooled human liver microsomes, probe ethoxyresorufin
T2 sequence (P05177 1-516): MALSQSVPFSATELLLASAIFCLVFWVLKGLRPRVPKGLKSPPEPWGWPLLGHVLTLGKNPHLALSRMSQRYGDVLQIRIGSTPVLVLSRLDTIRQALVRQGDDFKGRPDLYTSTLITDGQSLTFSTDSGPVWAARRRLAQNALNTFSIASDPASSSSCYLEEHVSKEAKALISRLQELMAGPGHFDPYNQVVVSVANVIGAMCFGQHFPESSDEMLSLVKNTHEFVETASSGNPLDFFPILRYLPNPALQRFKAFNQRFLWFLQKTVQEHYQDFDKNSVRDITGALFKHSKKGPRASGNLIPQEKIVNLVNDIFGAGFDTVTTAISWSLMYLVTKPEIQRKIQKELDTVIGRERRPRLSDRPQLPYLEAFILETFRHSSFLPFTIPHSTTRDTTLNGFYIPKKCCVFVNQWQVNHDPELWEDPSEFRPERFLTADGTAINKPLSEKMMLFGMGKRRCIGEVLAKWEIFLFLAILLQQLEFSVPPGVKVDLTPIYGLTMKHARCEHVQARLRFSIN
In short: as §1

hERG = hERG (Homo sapiens, UniProt Q12809); assay: hERG electrophysiology; assay type: cell-based
[8] = 28-day subacute toxicity study, diet; assay type: in vivo, rat; settings: 28 days
In short: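 Diet admix given for 28 consecutive days to Crl:CD(SD) rats, 10/sex/group, at 10, 30 or 100 mg/kg bw/day. H&E-stained paraffin sections of tissues examined microscopically for all control and high-dose (100 mg/kg bw/day) animals.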

CYP2C9 [9] = molecular target: T1, CYP2C9; assay: CYP inhibition, LC–MS/MS assay in human liver microsomes; assay type: in vitro ADME; settings: pooled human liver microsomes, probe tolbutamide
In short: as §1

T1 sequence (P11712 whole entry): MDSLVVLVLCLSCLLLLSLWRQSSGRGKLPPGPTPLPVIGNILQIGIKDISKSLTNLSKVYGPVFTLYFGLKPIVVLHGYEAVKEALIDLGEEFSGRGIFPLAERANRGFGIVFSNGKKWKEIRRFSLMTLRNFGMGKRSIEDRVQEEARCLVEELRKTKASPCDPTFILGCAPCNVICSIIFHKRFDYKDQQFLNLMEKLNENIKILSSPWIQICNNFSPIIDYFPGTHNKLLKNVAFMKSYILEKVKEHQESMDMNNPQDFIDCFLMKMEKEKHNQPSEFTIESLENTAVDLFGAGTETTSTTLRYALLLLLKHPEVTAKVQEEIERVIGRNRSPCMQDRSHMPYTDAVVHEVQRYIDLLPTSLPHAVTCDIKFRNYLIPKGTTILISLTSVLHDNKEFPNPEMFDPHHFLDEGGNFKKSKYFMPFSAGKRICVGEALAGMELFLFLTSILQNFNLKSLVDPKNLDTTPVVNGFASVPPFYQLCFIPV
Sequence of CYP2D6 (P10635 whole entry): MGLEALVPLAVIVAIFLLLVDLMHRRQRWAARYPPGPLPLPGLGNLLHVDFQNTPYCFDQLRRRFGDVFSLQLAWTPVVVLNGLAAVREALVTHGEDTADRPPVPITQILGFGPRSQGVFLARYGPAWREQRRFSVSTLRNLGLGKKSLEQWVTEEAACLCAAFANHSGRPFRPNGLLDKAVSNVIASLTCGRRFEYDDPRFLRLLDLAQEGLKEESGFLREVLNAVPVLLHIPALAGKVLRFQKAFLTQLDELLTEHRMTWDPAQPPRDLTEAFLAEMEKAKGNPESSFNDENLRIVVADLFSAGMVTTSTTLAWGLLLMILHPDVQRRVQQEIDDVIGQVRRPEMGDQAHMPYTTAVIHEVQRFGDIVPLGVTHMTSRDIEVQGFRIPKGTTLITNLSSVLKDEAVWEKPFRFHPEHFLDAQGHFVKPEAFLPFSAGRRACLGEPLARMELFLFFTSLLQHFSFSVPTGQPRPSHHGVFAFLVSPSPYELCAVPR
Sequence of hERG (Q12809 whole entry): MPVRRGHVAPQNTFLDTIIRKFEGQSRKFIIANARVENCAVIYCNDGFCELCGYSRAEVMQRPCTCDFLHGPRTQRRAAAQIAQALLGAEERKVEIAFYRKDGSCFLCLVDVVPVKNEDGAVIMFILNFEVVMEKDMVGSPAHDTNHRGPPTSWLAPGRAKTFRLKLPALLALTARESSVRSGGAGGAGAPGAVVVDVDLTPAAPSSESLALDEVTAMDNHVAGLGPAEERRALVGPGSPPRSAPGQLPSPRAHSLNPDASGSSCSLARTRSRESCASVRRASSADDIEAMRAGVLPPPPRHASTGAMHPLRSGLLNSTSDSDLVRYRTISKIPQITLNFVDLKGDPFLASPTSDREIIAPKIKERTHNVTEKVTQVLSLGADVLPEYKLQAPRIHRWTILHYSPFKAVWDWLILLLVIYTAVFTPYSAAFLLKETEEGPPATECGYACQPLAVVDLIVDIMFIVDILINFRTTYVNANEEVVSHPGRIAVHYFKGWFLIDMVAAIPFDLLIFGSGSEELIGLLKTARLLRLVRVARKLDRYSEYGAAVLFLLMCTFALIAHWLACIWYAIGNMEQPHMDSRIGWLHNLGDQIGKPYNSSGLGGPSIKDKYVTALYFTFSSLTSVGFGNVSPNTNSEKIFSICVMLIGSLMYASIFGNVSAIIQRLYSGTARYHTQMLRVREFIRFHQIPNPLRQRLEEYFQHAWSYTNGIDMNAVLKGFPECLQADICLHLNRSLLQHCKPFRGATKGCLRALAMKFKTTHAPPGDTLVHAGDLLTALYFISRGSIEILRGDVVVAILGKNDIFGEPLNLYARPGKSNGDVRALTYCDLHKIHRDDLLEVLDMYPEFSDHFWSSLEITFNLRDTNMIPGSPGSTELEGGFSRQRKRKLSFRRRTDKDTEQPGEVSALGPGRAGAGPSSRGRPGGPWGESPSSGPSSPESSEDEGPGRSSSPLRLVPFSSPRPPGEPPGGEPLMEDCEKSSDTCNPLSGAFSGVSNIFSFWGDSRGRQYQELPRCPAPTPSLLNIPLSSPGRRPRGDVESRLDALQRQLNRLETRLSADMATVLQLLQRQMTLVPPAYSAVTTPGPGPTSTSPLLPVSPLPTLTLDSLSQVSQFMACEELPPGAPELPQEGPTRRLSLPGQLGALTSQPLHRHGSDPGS
Sequence of CYP3A4 (P08684 whole entry): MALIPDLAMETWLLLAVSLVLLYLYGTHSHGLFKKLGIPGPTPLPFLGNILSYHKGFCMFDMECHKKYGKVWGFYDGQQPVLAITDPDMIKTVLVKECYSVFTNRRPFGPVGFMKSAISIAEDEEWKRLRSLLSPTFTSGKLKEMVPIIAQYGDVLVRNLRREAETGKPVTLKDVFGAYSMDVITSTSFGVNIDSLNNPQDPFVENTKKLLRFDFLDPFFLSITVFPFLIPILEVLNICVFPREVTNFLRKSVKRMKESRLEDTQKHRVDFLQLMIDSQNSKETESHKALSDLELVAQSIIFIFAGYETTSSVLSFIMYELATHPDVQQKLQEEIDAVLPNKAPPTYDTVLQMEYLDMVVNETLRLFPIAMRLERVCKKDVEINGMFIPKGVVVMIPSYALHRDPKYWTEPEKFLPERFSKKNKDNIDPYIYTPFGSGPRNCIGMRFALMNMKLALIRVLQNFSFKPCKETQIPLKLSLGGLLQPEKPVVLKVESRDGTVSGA
Sequence of CYP2C19 (P33261 whole entry): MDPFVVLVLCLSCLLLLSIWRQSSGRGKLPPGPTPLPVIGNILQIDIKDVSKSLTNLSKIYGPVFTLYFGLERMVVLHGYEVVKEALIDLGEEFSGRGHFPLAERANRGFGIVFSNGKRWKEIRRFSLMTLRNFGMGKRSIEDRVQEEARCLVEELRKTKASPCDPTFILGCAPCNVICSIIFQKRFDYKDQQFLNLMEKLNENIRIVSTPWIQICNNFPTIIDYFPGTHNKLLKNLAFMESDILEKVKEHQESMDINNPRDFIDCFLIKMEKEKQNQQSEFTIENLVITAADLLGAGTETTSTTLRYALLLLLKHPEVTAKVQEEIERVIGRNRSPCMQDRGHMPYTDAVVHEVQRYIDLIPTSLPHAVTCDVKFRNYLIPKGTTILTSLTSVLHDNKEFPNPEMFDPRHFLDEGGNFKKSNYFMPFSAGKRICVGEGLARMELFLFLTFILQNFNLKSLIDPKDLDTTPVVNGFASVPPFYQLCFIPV

## Cc1noc(C)c1Cn1cc(N2C(=O)N(Cc3cccc(O)c3)C(C)(C)C2=O)cn1 [S7958, 3-(1-((3,5-dimethylisoxazol-4-yl)methyl)-1H-pyrazol-4-yl)-1-(3-hydroxybenzyl)-5,5-dimethylimidazolidine-2,4-dione]
CYP2D6
  inhibition at 10 µM: 17%
[1]
  maximum concentration in plasma: 5.2 ± 7.1 ng/mL
[2]
  NOAEL of 100 mg/kg bw/day as multiple of estimated dietary exposure: 1500 times
[3]
  Reverse mutation (in vitro), Result: Negative
[4]
  IC50: 0.073 µM
CYP2C19
  inhibition at 10 µM: 17%
CYP2C9 [5]
  IC50: 8.8 µM
CYP2C9 [5]; 30 min preincubation ±NADPH
  time- or metabolism-dependent inhibition: no evidence of either time- or metabolism-dependent inhibition
[6]; Day 29, 10 mg/kg bw/day, F
  Peripheral Blood Mean Conc. Ratio: 1
[6]; Day 29, 10 mg/kg bw/day, M
  Peripheral Blood Mean Conc. Ratio: 1
[6]; Day 29, 30 mg/kg bw/day, F
  Peripheral Blood Mean Conc. Ratio: 3.6
[6]; Day 29, 30 mg/kg bw/day, M
  Peripheral Blood Mean Conc. Ratio: 4.1
[6]; Day 29, 100 mg/kg bw/day, F
  Peripheral Blood Mean Conc. Ratio: 7.4
[6]; Day 29, 100 mg/kg bw/day, M
  Peripheral Blood Mean Conc. Ratio: 41.5
[6]; female, 10 mg/kg bw/day
  concentration at 29 day: 18.4 ng/mL
[6]; female, 30 mg/kg bw/day
  concentration at 29 day: 66.7 ng/mL
[6]; female, 100 mg/kg bw/day
  concentration at 29 day: 136 ng/mL
[6]; male, 10 mg/kg bw/day
  concentration at 29 day: 0.441 ng/mL
[6]; male, 30 mg/kg bw/day
  concentration at 29 day: 1.79 ng/mL
[6]; male, 100 mg/kg bw/day
  concentration at 29 day: 18.3 ng/mL
[6]; 10 mg/kg bw/day, F
  Hepatic Portal Vein Blood Mean Conc.: 19.4 ng/mL
  Hepatic Portal Vein Blood Mean Conc. Ratio: 1
[6]; 10 mg/kg bw/day, M
  Hepatic Portal Vein Blood Mean Conc.: 24.4 ng/mL
  Hepatic Portal Vein Blood Mean Conc. Ratio: 1
[6]; 30 mg/kg bw/day, F
  Hepatic Portal Vein Blood Mean Conc.: 85.0 ng/mL
  Hepatic Portal Vein Blood Mean Conc. Ratio: 4.4
[6]; 30 mg/kg bw/day, M
  Hepatic Portal Vein Blood Mean Conc.: 68.2 ng/mL
  Hepatic Portal Vein Blood Mean Conc. Ratio: 2.8
[6]; 100 mg/kg bw/day, F
  Hepatic Portal Vein Blood Mean Conc.: 334 ng/mL
  Hepatic Portal Vein Blood Mean Conc. Ratio: 17.2
[6]; 100 mg/kg bw/day, M
  Hepatic Portal Vein Blood Mean Conc.: 345 ng/mL
  Hepatic Portal Vein Blood Mean Conc. Ratio: 14.1
CYP3A4
  inhibition at 10 µM: 12%
[7]
  significant responses (≥50% inhibition or stimulation): No significant responses
CYP1A2
  inhibition at 10 µM: 16%
hERG
  inhibition at 10 µM: < 10%
[8]; 10, 30, 100 mg/kg bw/day food ad-mix, both sexes
  NOAEL: 100 mg/kg bw/day
[8]; up to 100 mg/kg bw/day
  Findings: No test-article related findings
CYP2C9 [9]
  inhibition at 10 µM: 62%
